Published values of several laboratories.
Protocols differ between the studies behind these lines.
KIT autoinhibited: Mast/stem cell growth factor receptor Kit, autoinhibited (KIT, Homo sapiens, UniProt P10721)
KIT V559D/V654A: Mast/stem cell growth factor receptor Kit (KIT, Homo sapiens, UniProt P10721, V559D/V654A)
KIT A829P: Mast/stem cell growth factor receptor Kit (KIT, Homo sapiens, UniProt P10721, A829P)
KIT D816H: Mast/stem cell growth factor receptor Kit (KIT, Homo sapiens, UniProt P10721, D816H)
KIT L576P: Mast/stem cell growth factor receptor Kit (KIT, Homo sapiens, UniProt P10721, L576P)
KIT T670I/V559D: Mast/stem cell growth factor receptor Kit (KIT, Homo sapiens, UniProt P10721, T670I/V559D)

Structure (SMILES)	target	assay	setting	remaining binding
COc1cnc(Nc2cccc(S(N)(=O)=O)c2)nc1N1CCN(c2ccccc2)C(=O)C1	KIT autoinhibited	binding, competition with immobilised ligand	1 µM	95%
C=CC(=O)N1CCC(C(=O)NCC(=O)N2CCN(c3nc(-c4cnc(N)nc4C(F)F)nc(N4CCOCC4)n3)CC2)CC1	KIT V559D/V654A	binding, competition with immobilised ligand	1 µM	100%
c1cnn2ncc(-c3ccnc(N4CCC45COC5)n3)c2c1	KIT A829P	binding	1 µM	61%
c1cncc(-c2cccc(Nc3nccc(NC4CCCCC4)n3)c2)c1	KIT D816H	binding, competition with immobilised ligand	10 µM	13%
COc1ccc2c(O[C@@H]3C[C@H]4C(=O)N[C@]5(C(=O)O)CC5/C=C\CCCCC[C@H](NC(=O)OC5CCCC5)C(=O)N4C3)cc(-c3csc(NC(=O)C(C)C)n3)nc2c1C (stereo partly drawn)	KIT V559D/V654A	cell-free assay, competition with immobilised ligand	1 µM	74%
CN(CCCC(F)(F)F)c1nccc(-c2cnn3ncccc23)n1	Mast/stem cell growth factor receptor Kit (KIT, Homo sapiens, UniProt P10721, D816V)	binding	1 µM	88%
O=C(c1ccc(Nc2ncc(Cl)c(-c3cc4ccccc4s3)n2)cc1)N1CCC(N2CCCC2)CC1	KIT L576P	binding, competition with immobilised ligand	1 µM	4.5%
Nc1ncc2c(n1)-c1c([nH]c3ccc(C#CC4CC4)cc13)CCCC2	KIT A829P	binding, competition with immobilised ligand	1 µM	72%
Cc1cc(NC(=O)c2cccc(S(F)(F)(F)(F)F)c2)cc(-n2ccn3nc(-c4cccnc4)cc23)c1	KIT L576P	cell-free assay, competition with immobilised ligand	1 µM	100%
C[C@@H]1CCN(c2nccc(-c3cnn4ncccc34)n2)C1	KIT D816H	binding	1 µM	79%
O=C(c1ccc(Nc2nccc(-c3cc4ccccc4s3)n2)cc1)N1CCC(N2CCCC2)CC1	KIT A829P	binding, competition with immobilised ligand	1 µM	31%
CN1CCN(c2cnc3c(C4CCN(C(=O)c5ccc(OC(F)(F)F)cc5N)CC4)ncnc3c2)CC1	KIT autoinhibited	cell-free assay, competition with immobilised ligand	1 µM	85%
O=C(NCCCN1CCOCC1)c1ccc(Nc2ncc(Cl)c(-c3ccc(Cl)s3)n2)cc1	KIT T670I/V559D	binding, competition with immobilised ligand	1 µM	2.3%
N[C@@H]1CCN(c2nccc(-c3cnn4ncccc34)n2)C1	KIT L576P	binding	1 µM	97%
O=C(Nc1cccnn1)N1CCC(=Cc2cccc(Oc3ccc(C(F)(F)F)cn3)c2)CC1	KIT A829P	cell-free assay, competition with immobilised ligand	1 µM	96%
F[C@@H]1CCN(c2nccc(-c3cnn4ncccc34)n2)C1	KIT A829P	binding	1 µM	74%
COc1ncc2cc3ccccc3nc2c1C#N	KIT autoinhibited	cell-free assay, competition with immobilised ligand	5 µM	98%
O=C(NCC1CCOCC1)c1n[nH]cc1NC(=O)c1c(F)cccc1F	KIT L576P	binding, competition with immobilised ligand	1 µM	100%
CC(=O)c1c(NS(C)(=O)=O)c2cc(-c3ccc(Cl)cc3)c(-c3ccc(Cl)cc3Cl)nc2n(C)c1=O	KIT V559D/V654A	cell-free assay, competition with immobilised ligand	1 µM	89%
Cc1cnn2ncc(-c3ccnc(N(C)C)n3)c2c1	KIT T670I/V559D	binding	1 µM	100%
CCS(=O)(=O)c1cc2cc(C[C@](O)(CC(C)(C)c3ccc(F)cc3C(N)=O)C(F)(F)F)[nH]c2cn1	KIT L576P	cell-free assay, competition with immobilised ligand	1 µM	83%
CN1CCN(c2ccc(Nc3nccc(-c4cccc([N+](=O)[O-])c4)n3)cc2C(F)(F)F)CC1	Mast/stem cell growth factor receptor Kit (KIT, Homo sapiens, UniProt P10721, V559D)	binding	10 µM	0%
O=C(O)[C@H]1[C@H](Cn2nnc3ccccc3c2=O)CC[C@@H]1C(=O)c1ccc(OCCC2CCOCC2)cc1	KIT L576P	cell-free assay, competition with immobilised ligand	1 µM	96%
CN(c1nccc(-c2cnn3ncccc23)n1)C1CC1	KIT L576P	binding	1 µM	100%
